Test results as given in ChEMBL document CHEMBL1138476 (J Med Chem, 2009).
≈ marks a conversion by molar mass, not a printed value.

Key:
[1] = test system: Canis familiaris; assay: Effect on respiratory function in spontaneously breathing mongrel dog assessed as change in pulmonary compliance at 5 mg/kg after intravenous infusion for 60 mins (RVb= -4.8+/-[…]); assay type: functional, Canis lupus familiaris
[2] = test system: Canis familiaris; assay: Effect on respiratory function in spontaneously breathing mongrel dog assessed as change in mean arterial pressure at 5 mg/kg after intravenous infusion for 15 mins (RVb= 2.1+/-1.5 %); assay type: functional, Canis lupus familiaris, Artery
[3] = test system: Rattus norvegicus; assay: Effect on acute renal function in rat assessed as change in urine sodium level per 100 gm body weight at 30 mg/kg, po (RVb= 49.9+/-3.1 mg/dl); assay type: functional
[4] = test system: Canis familiaris; assay: Effect on respiratory function in spontaneously breathing mongrel dog assessed as change in respiration rate at 5 mg/kg after intravenous infusion for 30 mins (RVb= -4.5+/-8.2 %); assay type: functional, Canis lupus familiaris
[5] = AUC in Beagle dog at 1 mg/kg, po by cassette dosing; assay type: ADME, organism-based, Canis lupus familiaris; parameters: dose 1 mg/kg, route oral; details: plasma
[6] = test system: Rattus norvegicus; assay: Anxiolytic activity in rat assessed as decrease in latency to exit dark chamber at 3 mg/kg, po by defensive withdrawal test relative to untreated control; assay type: functional; parameters: scale not given: the % may be the effect or the level left
Method in brief: (§1)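 Rat defensive withdrawal: latency to leave the dark chamber and explore the open field, maximum 900 s. Dosed orally in 0.25% Methocel 60 min before testing; n = 8 per dose, mean ± SEM. Analysed by Kruskal–Wallis followed by Mann–Whitney U against vehicle.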

[7] = test system: Canis familiaris; assay: Effect on respiratory function in spontaneously breathing mongrel dog assessed as change in peak expiratory flow at 5 mg/kg after intravenous infusion for 15 mins (RVb= -8.4+/-6.6 %); assay type: functional, Canis lupus familiaris
[8] = Plasma concentration in dog at 3 mg/kg after […]; assay type: ADME, organism-based, Canis lupus familiaris; parameters: dose 3 mg/kg, route intravenous; details: iv
[9] = Plasma concentration in rat at 30 mg/kg, po after 1 hr; assay type: ADME, organism-based; parameters: dose 30 mg/kg, route oral
Method in brief: (§2)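 Rats (n = 9, renal function study) given 30 mg/kg po; plasma levels measured in a separate cohort dosed the same way, sampled at 1 and 5 h after dosing.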

[10] = target: T1, Substance-K receptor (Homo sapiens) (UniProt P21452); assay: Inhibition of ligand binding in neurokinin 2 receptor; parameters: scale not given: the % may be the effect or the level left
T1 sequence (whole entry): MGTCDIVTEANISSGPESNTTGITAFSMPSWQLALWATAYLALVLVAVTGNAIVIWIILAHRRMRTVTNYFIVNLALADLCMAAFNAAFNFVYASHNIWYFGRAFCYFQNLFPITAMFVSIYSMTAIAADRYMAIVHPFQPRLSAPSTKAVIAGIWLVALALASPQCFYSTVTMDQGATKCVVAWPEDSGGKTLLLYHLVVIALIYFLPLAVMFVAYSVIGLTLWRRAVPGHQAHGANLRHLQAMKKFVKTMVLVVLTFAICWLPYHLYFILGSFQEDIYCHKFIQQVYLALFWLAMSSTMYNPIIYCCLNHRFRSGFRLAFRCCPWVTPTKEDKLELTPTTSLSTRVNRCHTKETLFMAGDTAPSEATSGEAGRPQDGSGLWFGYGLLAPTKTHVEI
Method in brief: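 Screened at 10^-7 and 10^-5 M for binding inhibition, then taken to a dose–response on the human neurokinin 2 receptor. IC50 is based on two experiments.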

[11] = test system: Canis familiaris; assay: Effect on respiratory function in spontaneously breathing mongrel dog assessed as change in minute volume at 5 mg/kg after intravenous infusion for 30 mins (RVb= 1.0+/-9.7 %); assay type: functional, Canis lupus familiaris
[12] = Clearance in rat at 1 mg/kg, iv and 5 mg/kg, po; assay type: ADME, organism-based; details: in vivo
Method in brief: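 Rats (n = 3) received 1 mg/kg iv in 10% DMAC, 70% propylene glycol and deionized water, or 5 mg/kg orally in 0.5% methylcellulose.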

[13] = test system: Canis familiaris; assay: Effect on respiratory function in spontaneously breathing mongrel dog assessed as change in intrapleural pressure at 5 mg/kg after intravenous infusion for 15 mins (RVb= 12.6+/-17.1 %); assay type: functional, Canis lupus familiaris
[14] = test system: Canis familiaris; assay: Effect on respiratory function in spontaneously breathing mongrel dog assessed as change in airway resistance at 5 mg/kg after intravenous infusion for 30 mins (RVb= 20.2+/-12.3 %); assay type: functional, Canis lupus familiaris
[15] = Solubility in ethanol; assay type: physicochemical
[16] = test system: Rattus norvegicus; assay: Toxicity in rat assessed as total distance traveled at 3 mg/kg, po after 1 hr by spontaneous locomotor test; assay type: organism-based; parameters: dose 3 mg/kg, route oral; details: in vivo
Method in brief: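 Rat spontaneous locomotor activity test with oral dosing in 0.25% Methocel 1 h before testing, at doses up to 100 mg/kg. Values are mean ± SEM, with N rats per group, compared with the vehicle (zero-dose) group.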

[17] = test system: Rattus norvegicus; assay: Ex vivo receptor occupancy of CRF receptor in rat brain at 1 mg/kg, po by [125I]sauvagine binding and autoradiography relative to control; assay type: functional
Method in brief: (§3)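 Rats were given 0.3, 1, 3, 10 or 30 mg/kg po in 0.25% Methocel 60 min before sacrifice. Brains were removed, sectioned and frozen at −80 °C. Ex vivo CRF receptor binding gave occupancy relative to vehicle-treated rats, reported as mean ± SEM.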

[18] = test system: Canis familiaris; assay: Effect on respiratory function in spontaneously breathing mongrel dog assessed as change in tidal volume at 5 mg/kg after intravenous infusion for 6 mins (RVb= 5.8+/-3.8 %); assay type: functional, Canis lupus familiaris
[19] = Plasma concentration in rat at 30 mg/kg, po after 5 hrs; assay type: ADME, organism-based; parameters: dose 30 mg/kg, route oral; method in brief: as §2
[20] = Plasma concentration in spontaneously breathing dog at 5 mg/kg, iv after 60 mins; assay type: ADME, organism-based, Canis lupus familiaris; parameters: dose 5 mg/kg, route intravenous
Method in brief: (§4)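 Spontaneously breathing, barbiturate-anesthetized mongrel dogs (n = 4) infused iv at 5.0 mg/kg over 6 min. Total pooled plasma concentrations taken at 6, 15, 30 and 60 min.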

[21] = Plasma concentration in spontaneously breathing dog at 5 mg/kg, iv after 15 mins; assay type: ADME, organism-based, Canis lupus familiaris; parameters: dose 5 mg/kg, route intravenous; method in brief: as §4
[22] = test system: Rattus norvegicus; assay: Anxiolytic activity in rat assessed as decrease in latency to exit dark chamber at 10 mg/kg, po by defensive withdrawal test relative to untreated control; assay type: functional; parameters: scale not given: the % may be the effect or the level left; method in brief: as §1
[23] = test system: Rattus norvegicus; assay: Effect on acute renal function in rat assessed as change in urine volume per 100 gm body weight at 30 mg/kg, po (RVb= 1.7+/-0.2 ml/100g); assay type: functional
[24] = test system: Rattus norvegicus; assay: Effect on acute renal function in rat assessed as change in urine pH per 100 gm body weight at 30 mg/kg, po (RVb= 7.74+/-0.07 mg/dl); assay type: functional
[25] = test system: Canis familiaris; assay: Effect on respiratory function in spontaneously breathing mongrel dog assessed as change in respiration rate at 5 mg/kg after intravenous infusion for 60 mins (RVb= -19.5+/-16.3 %); assay type: functional, Canis lupus familiaris
[26] = test system: Rattus norvegicus; assay: Toxicity in rat assessed as time spent on rotarod at 100 mg/kg, po after 1 hr by rotarod test; assay type: organism-based; parameters: dose 100 mg/kg, route oral; details: in vivo
Method in brief: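 Rats (N = 8 per dose) dosed po in 0.25% Methocel 1 h before rotorod testing. Time on rotorod in s, given as mean ± SEM against a vehicle (zero dose) group.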

[27] = test system: Rattus norvegicus; assay: Ex vivo receptor occupancy of CRF receptor in rat brain at 10 mg/kg, po by [125I]sauvagine binding and autoradiography relative to control; assay type: functional; method in brief: as §3
[28] = test system: Rattus norvegicus; assay: Effect on acute renal function in rat assessed as change in urine protein level per 100 gm body weight at 30 mg/kg, po (RVb= 12.0+/-2.4 mg/dl); assay type: functional
[29] = test system: Rattus norvegicus; assay: Effect on acute renal function in rat assessed as change in urine potassium level per 100 gm body weight at 30 mg/kg, po (RVb= 60.3+/-11.1 mg/dl); assay type: functional

## CC[C@@H](C)Nc1nc(C)nc2c(-c3ccc(OC)nc3C)c(C)nn12 [PEXACERFONT]
[1]
  Activity: 33.8%
[2]
  Activity: 1.2%
[3]
  Activity: 58.4 mg/dL
[4]
  Activity: -32.5%
[5]
  AUC: 2.02 µM·h
[6]
  Activity: 44%
[7]
  Activity: -0.1%
[8]
  concentration at 0.5 h: 1290 nM
[9]
  concentration at 1 h: 3990 nM
[10]
  Activity: 80%
[11]
  Activity: -30.8%
[12]
  clearance: 17.9 mL/min/kg
[13]
  Activity: 6.5%
[14]
  Activity: -57.5%
[15]
  solubility: 300 mg/mL (≈ 881 mM)
[16]
  Activity: 5639 cm
[17]
  Activity: 26%
[18]
  Activity: -3.5%
[19]
  concentration at 5 h: 4950 nM
[20]
  concentration at 1 h: 229 nM
[21]
  concentration at 0.25 h: 835 nM
[22]
  Activity: 65%
[23]
  Activity: 3 mL/100 g
[24]
  Activity: 7.74
[25]
  Activity: -14.6%
[26]
  Time: 121 s
[27]
  Activity: 69%
[28]
  Activity: 6.6 mg/dL
[29]
  Activity: 32.1 mg/dL
